A word on the MIC: it is the lowest concentration found to suppress growth.

≈ marks a conversion by molar mass, not a printed value. Where only a bound is given, the exact number is not on record here.

Assay [1] concerns the target T1, Sterol 24-C-methyltransferase (Yarrowia lipolytica) (UniProt Q6C2D9).
T1 sequence (whole entry): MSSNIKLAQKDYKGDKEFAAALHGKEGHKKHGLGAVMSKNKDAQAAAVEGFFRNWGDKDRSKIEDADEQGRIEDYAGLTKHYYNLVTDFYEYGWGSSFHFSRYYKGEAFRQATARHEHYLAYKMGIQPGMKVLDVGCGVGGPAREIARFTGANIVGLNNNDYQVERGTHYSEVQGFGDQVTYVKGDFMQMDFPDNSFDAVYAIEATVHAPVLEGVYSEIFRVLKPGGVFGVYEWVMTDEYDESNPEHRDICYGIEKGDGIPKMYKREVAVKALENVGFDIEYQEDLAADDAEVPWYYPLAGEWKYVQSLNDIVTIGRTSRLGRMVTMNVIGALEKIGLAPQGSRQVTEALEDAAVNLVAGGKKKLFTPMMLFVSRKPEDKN
The assay is described as follows: Inhibition of Yarrowia lipolytica 24-SMT assessed as dehydroergosterol-3-trimethylsilyl derivative at 0.1 ug/mL after 48 hrs by GC-MS analysis relative to untreated control. Also on record: scale not given: the % may be the effect or the level left. The gist of the method: (§1)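 Whole-cell sterol profiling. Y. lipolytica at 50,000 CFU/mL was exposed to compounds added from ethanol for 48 ± 2 h at 28 °C, and the MIC/2 and/or MIC/4 wells were used. Cells were pelleted and PBS-washed, then saponified in 1 M NaOH at 70 °C for 1 h. Sterols were extracted into TBME with a cholesterol internal standard and silylated to TMS ethers. GC-MS full scan, with each sterol given as % of total integrated quantifier-ion area.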

The target in assay [2] is T1, Sterol 24-C-methyltransferase (Yarrowia lipolytica). The assay is described as follows: Inhibition of Yarrowia lipolytica 24-SMT assessed as cholesta-7,24-dien-3-trimethylsilyl derivative at 0.1 ug/mL after 48 hrs by GC-MS analysis relative to untreated control. Details: scale not given: the % may be the effect or the level left. The method in brief: as §1
The target is the same in assay [3]. The assay is described as follows: Inhibition of Yarrowia lipolytica 24-SMT assessed as 5-dehydroepisterol-3-trimethylsilyl derivative at 0.1 ug/mL after 48 hrs by GC-MS analysis relative to untreated control. Details: scale not given: the % may be the effect or the level left. The gist of the method:
as §1

Assay [4] has the same target. The assay is described as follows: Inhibition of Yarrowia lipolytica 24-SMT assessed as lanosterol-3-trimethylsilyl derivative at 0.1 ug/mL after 48 hrs by GC-MS analysis relative to untreated control. Details: scale not given: the % may be the effect or the level left. The method in brief:
as §1

In assay [5] the test system is Yarrowia lipolytica. The assay is described as follows: Antimicrobial activity against Yarrowia lipolytica after 48 hrs. Format: functional. The gist of the method:
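Broth dilution MIC per DIN 58940-84. Log-phase Y. lipolytica in yeast extract/peptone/glucose medium, counted against a 0.5 McFarland standard (A570) and seeded at 50,000 CFU/mL in 2 mL wells. Compounds added from ethanol; final concentrations 2 to 0.06125 µg/mL unless otherwise stated. Plates incubated 48 ± 2 h at 28 °C. MIC is the lowest concentration with no visible growth.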

The target of assay [6] is T1, Sterol 24-C-methyltransferase (Yarrowia lipolytica). The assay is described as follows: Inhibition of Yarrowia lipolytica 24-SMT assessed as zymosterol-3-trimethylsilyl derivative level at 0.1 ug/mL after 48 hrs by GC-MS analysis relative to untreated control. Also on record: scale not given: the % may be the effect or the level left. The gist of the method: as §1

For assay [7] the target is unchanged. As to the kind of experiment: Inhibition of Yarrowia lipolytica 24-SMT assessed as cholesta-5,7,24-trien-3-trimethylsilyl derivative at 0.1 ug/mL after 48 hrs by GC-MS analysis relative to untreated control. Also on record: scale not given: the % may be the effect or the level left. The gist of the method:
as §1

Assay [8] shares this target. The assay is described as follows: Inhibition of Yarrowia lipolytica 24-SMT assessed as dehydroergosterol-3-trimethylsilyl derivative at 0.06 ug/mL after 48 hrs by GC-MS analysis relative to untreated control. Details: scale not given: the % may be the effect or the level left. The method in brief: as §1
The target is the same in assay [9]. The assay is described as follows: Inhibition of Yarrowia lipolytica 24-SMT assessed as cholesta-7,24-dien-3-trimethylsilyl derivative at 0.06 ug/mL after 48 hrs by GC-MS analysis relative to untreated control. Also on record: scale not given: the % may be the effect or the level left. The gist of the method: as §1
Assay [10] has the same target. The assay is described as follows: Inhibition of Yarrowia lipolytica 24-SMT assessed as 5-dehydroepisterol-3-trimethylsilyl derivative at 0.06 ug/mL after 48 hrs by GC-MS analysis relative to untreated control. Details: scale not given: the % may be the effect or the level left. The gist of the method:
as §1

Assay [11] has the same target. The assay is described as follows: Inhibition of Yarrowia lipolytica 24-SMT assessed as zymosterol-3-trimethylsilyl derivative level at 0.06 ug/mL after 48 hrs by GC-MS analysis relative to untreated control. Also on record: scale not given: the % may be the effect or the level left. The method in brief: as §1
Assay [12] has the same target. As to the kind of experiment: Inhibition of Yarrowia lipolytica 24-sterol C-methyltransferase assessed as ergosterol-3-trimethylsilyl derivative level at 0.06 ug/mL after 48 hrs by GC-MS analysis relative to untreated control. Details: scale not given: the % may be the effect or the level left. The method in brief:
as §1

For assay [13] the target is unchanged. The assay is described as follows: Inhibition of Yarrowia lipolytica 24-SMT assessed as cholesta-5,7,24-trien-3-trimethylsilyl derivative at 0.06 ug/mL after 48 hrs by GC-MS analysis relative to untreated control. Details: scale not given: the % may be the effect or the level left. The gist of the method:
as §1

The target is the same in assay [14]. The assay is described as follows: Inhibition of Yarrowia lipolytica 24-SMT assessed as 5-dehydroepisterol-3-trimethylsilyl derivative at 2 ug/mL after 48 hrs by GC-MS analysis relative to untreated control. Details: scale not given: the % may be the effect or the level left. The method in brief: as §1
For assay [15] the target is unchanged. The assay is described as follows: Inhibition of Yarrowia lipolytica 24-SMT assessed as 5-dehydroepisterol-3-trimethylsilyl derivative at 1 ug/mL after 48 hrs by GC-MS analysis relative to untreated control. Also on record: scale not given: the % may be the effect or the level left. The method in brief:
as §1

Assay [16] has the same target. The assay is described as follows: Inhibition of Yarrowia lipolytica 24-SMT assessed as cholesta-7,24-dien-3-trimethylsilyl derivative at 2 ug/mL after 48 hrs by GC-MS analysis relative to untreated control. Also on record: scale not given: the % may be the effect or the level left. The method in brief:
as §1

Assay [17] has the same target. The assay is described as follows: Inhibition of Yarrowia lipolytica 24-SMT assessed as dehydroergosterol-3-trimethylsilyl derivative at 1 ug/mL after 48 hrs by GC-MS analysis relative to untreated control. Also on record: scale not given: the % may be the effect or the level left. The gist of the method: as §1
Assay [18] has the same target. As to the kind of experiment: Inhibition of Yarrowia lipolytica 24-SMT assessed as dehydroergosterol-3-trimethylsilyl derivative at 2 ug/mL after 48 hrs by GC-MS analysis relative to untreated control. Details: scale not given: the % may be the effect or the level left. The method in brief: as §1
The target is the same in assay [19]. The assay is described as follows: Inhibition of Yarrowia lipolytica 24-SMT assessed as zymosterol-3-trimethylsilyl derivative level at 2 ug/mL after 48 hrs by GC-MS analysis relative to untreated control. Also on record: scale not given: the % may be the effect or the level left. The method in brief: as §1
Assay [20] shares this target. The assay is described as follows: Inhibition of Yarrowia lipolytica 24-sterol C-methyltransferase assessed as ergosterol-3-trimethylsilyl derivative level at 2 ug/mL after 48 hrs by GC-MS analysis relative to untreated control. Details: scale not given: the % may be the effect or the level left. The method in brief:
as §1

For assay [21] the target is unchanged. The assay is described as follows: Inhibition of Yarrowia lipolytica 24-sterol C-methyltransferase assessed as ergosterol-3-trimethylsilyl derivative level at 1 ug/mL after 48 hrs by GC-MS analysis relative to untreated control. Also on record: scale not given: the % may be the effect or the level left. The method in brief: as §1
Assay [22] has the same target. The assay is described as follows: Inhibition of Yarrowia lipolytica 24-sterol C-methyltransferase assessed as cholesta-5,7,24-trien-3-trimethylsilyl derivative at 1 ug/mL after 48 hrs by GC-MS analysis relative to untreated control. Details: scale not given: the % may be the effect or the level left. The gist of the method:
as §1

The target is the same in assay [23]. As to the kind of experiment: Inhibition of Yarrowia lipolytica 24-SMT assessed as cholesta-5,7,24-trien-3-trimethylsilyl derivative at 2 ug/mL after 48 hrs by GC-MS analysis relative to untreated control. Details: scale not given: the % may be the effect or the level left. The gist of the method: as §1
Assay [24] has the same target. The assay is described as follows: Inhibition of Yarrowia lipolytica 24-SMT assessed as cholesta-7,24-dien-3-trimethylsilyl derivative at 1 ug/mL after 48 hrs by GC-MS analysis relative to untreated control. Details: scale not given: the % may be the effect or the level left. The method in brief: as §1
For assay [25] the target is unchanged. The assay is described as follows: Inhibition of Yarrowia lipolytica 24-SMT assessed as dehydroergosterol-3-trimethylsilyl derivative at 0.2 ug/mL after 48 hrs by GC-MS analysis relative to untreated control. Also on record: scale not given: the % may be the effect or the level left. The gist of the method: as §1
Assay [26] has the same target. As to the kind of experiment: Inhibition of Yarrowia lipolytica 24-SMT assessed as 14-alpha-methylergosta-8,24(28)-dien-3beta,6alpha-di-trimethylsilyl derivative at 0.2 ug/mL after 48 hrs by GC-MS analysis relative to untreated control. Details: scale not given: the % may be the effect or the level left. The gist of the method:
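Y. lipolytica whole cells, inoculated at 50,000 CFU/mL in yeast extract/peptone/glucose medium, exposed to compound (ethanol solution, 10 µL per 2 mL well), 48 ± 2 h, 28 °C. Wells at MIC/2 and/or MIC/4 pelleted, saponified in 1 M NaOH at 70 °C for 1 h, extracted with TBME and silylated. GC–MS with cholesterol internal standard. Each sterol given as percent of total integrated area; ethanol-only wells as control.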

Assay [27] has the same target. The assay is described as follows: Inhibition of Yarrowia lipolytica 24-SMT assessed as lanosterol-3-trimethylsilyl derivative at 0.2 ug/mL after 48 hrs by GC-MS analysis relative to untreated control. Also on record: scale not given: the % may be the effect or the level left. The gist of the method: as §1
The target is the same in assay [28]. As to the kind of experiment: Inhibition of Yarrowia lipolytica 24-SMT assessed as ergosterol-3-trimethylsilyl derivative level at 0.2 ug/mL after 48 hrs by GC-MS analysis relative to untreated control. Details: scale not given: the % may be the effect or the level left. The gist of the method:
as §1

`CC(C)CNC[C@@H](C)[C@H]1CC[C@H]2C3=CC[C@H]4C[C@@H](O)CC[C@]4(C)[C@H]3CC[C@]12C`: the Activity turned out to be 47.6% in assay [1]; 3.1% in assay [2]; 4.4% in assay [3]; 0.3% in assay [4]; 1.2% in [6]; 43.3% in assay [7]. Moreover, in assay [5], the minimal inhibitory concentration (MIC) turned out to be 0.25 µg/mL (≈ 0.645 µM).

Take `CCCCCNC[C@@H](C)[C@H]1CC[C@H]2C3=CC[C@H]4C[C@@H](O)CC[C@]4(C)[C@H]3CC[C@]12C`: the Activity in assay [8] turned out to be 68.9%; in assay [9], 1.6%; in assay [10], 3.8%; in assay [11], 0.4%; in assay [12], 4.9%; in assay [13], 20.4%. It took 0.25 µg/mL (≈ 0.622 µM) to inhibit growth in [5] (MIC).

As for `C[C@H](CNCCN1CCCC1)[C@H]1CC[C@H]2C3=CC[C@H]4C[C@@H](O)CC[C@]4(C)[C@H]3CC[C@]12C`, the Activity in assay [14] was 3.6%; in [15], 4.8%; in assay [16], 6%; in [17], 65.4%; in assay [18] it was 40.1%; in assay [19], 0.4%. The Activity stood at 3.3% in [20]; 1.7% in assay [21]; 24.3% in [22]; 46.6% in assay [23]; 3.6% in assay [24]. In addition, the MIC in [5] was over 2 µg/mL.

For the molecule `CC(=O)N1CCN(c2ccc(OCC3COC(Cn4ccnc4)(c4ccc(Cl)cc4Cl)O3)cc2)CC1` (stereo unspecified) [KETOCONAZOLE], the Activity was determined as 59.1% in assay [25], 2.4% in assay [26], 28.9% in assay [27] and 9.6% in assay [28]. In assay [5], inhibition of growth (MIC) required 0.5 µg/mL (≈ 0.941 µM).

The values are drawn from ChEMBL document CHEMBL1152672, “Side chain azasteroids and thiasteroids as sterol methyltransferase inhibitors in ergosterol biosynthesis” (2009).
